Assays:
[1] = melting temperature; fluorescence melt of hairpins on a sequencing array, two-state fit, raised by 9.35 °C to match UV melts; settings: sodium 0.088 M
How it was run: (§1)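 Two-state fits, bootstrapped, provided melting temperature and folding enthalpy from Cy3 fluorescence normalised to pre-quench Cy3 and to control constructs. Library hairpins with annealed Cy3 and quencher oligos were imaged on a sequenced MiSeq flow cell in 50 mM Na-HEPES pH 8.0, 25 mM NaCl, at 2.5 °C intervals up to 60 °C. Four replicates were combined with inverse-variance weighting. A 9.35 °C upward shift was applied to fitted temperatures to match UV melts.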

[2] = folding enthalpy; higher = less favourable; fluorescence melt of hairpins on a sequencing array, two-state fit; settings: sodium 0.088 M
How it was run: as §1

| Sequence | Tm [1] [°C] | folding enthalpy [2] [kcal/mol] |
| --- | --- | --- |
| GATCCGCAGTCGGATC ((((((....)))))) | 55.9 | -35 |
| GTAACACCGAAAGGTTAC (((..(((....)))))) | 35.6 | -14.8 |
| GCGTTGAGACGC ((((....)))) | 56.6 | -29.7 |
| GATCCGACAACGGATC ((((((....)))))) | 57 | -35 |
| GTTTGTGGAAACATAAAC ((((.((....)).)))) | 39.6 | -22.8 |
| GATTCCGAAAGGAGGATC ((((((....)))..))) | 30.4 | -11.2 |
| GGGAGCGGAAACGCTTCC ((.((((....)))).)) | 61.4 | -33.7 |
| GTCCCCGAAAGGGTGAC ((((((....))).))) | 53.3 | -22.6 |
| TTATCGAAAGATAA (((((....))))) | 36.5 | -14.7 |
| GGTCTCGGAAACAAGACC (((((.(....).))))) | 41.9 | -31.8 |
| GATGGTGAAAACCATC ((((((....)))))) | 57.8 | -36.5 |
| GACGTTGGAAACAACACC (..((((....))))..) | 25.2 | -9.55 |
| GGACACGAAAGTGTGTCC ((((((....)))..))) | 55.5 | -30.6 |
| GTATGCGAAAGCATATAC ((((((....)))..))) | 42.2 | -11 |
| GATCTCCGACGAGATC ((((((....)))))) | 50 | -38.1 |
| GAGTCCGAAAGGATCTC ((((((....))).))) | 50 | -31 |
| GTTGTAGGAAACTATGAC ((..(((....)))..)) | 26.6 | -14.1 |
| GACAATGGAAACATCGTC (((.(((....))).))) | 32.5 | -26.4 |
| GCACCCACGAAAGTGTGC (((..(((....)))))) | 45.4 | -19 |
| GATCAGAATCTGATC ((((((...)))))) | 45.4 | -31.4 |
| GATCATTCAGATGATC ((((((....)))))) | 46.9 | -36.9 |
| GGTAACGAAAGTTGTACC ((((((....)))..))) | 34.8 | -17.5 |
| GATCACGTTCGTGATC ((((((....)))))) | 62.6 | -39.4 |
| GGTTCCGGAAACGGGACC (((.(((....))).))) | 58.5 | -47.1 |

| Sequence | Tm [1] [°C] | folding enthalpy [2] [kcal/mol] |
| --- | --- | --- |
| GTGGAGGGAAACTTCCAC (((((.(....).))))) | 47.3 | -30.4 |
| GGTGGAACGAAAGTTACC (((..(((....)))))) | 36.5 | -17.3 |
| GTCGTTCGAAAGAAAGAC (((.(((....))).))) | 47.8 | -31.2 |
| GCGAAGCGAAAGCAGCGC (((..((....))..))) | 57.7 | -16.6 |
| GGGTCCCGAAAGGGCCCC (((.(((....))).))) | 67.2 | -17.9 |
| GATCGATTCTTCGATC ((((((....)))))) | 56.9 | -36.8 |
| GGGCATCCGAAAGGACCC (((..(((....)))))) | 38.6 | -18.3 |
| GAGTACGAAAGTAGGCTC ((((((....)))..))) | 36.1 | -19.6 |
| GGTCAACGAAAGTTCACC (((.(((....))).))) | 35.1 | -22.3 |
| GATCGGCAACCCGATC ((((((....)))))) | 54.4 | -38.5 |
| GTGAACCGAAAGGTCAC (((.(((....)))))) | 54.9 | -27.2 |
| GCTGGCCGAAAGGCGAGC (((.(((....))).))) | 66.5 | -26.3 |
| GATCTTGAATAAGATC ((((((....)))))) | 49.3 | -31.9 |
| GAACCGCGAAAGCGCTTC (((.(((....))).))) | 35.1 | -10.6 |
| GCAGTCGAAAGACTGTGC ((((((....)))..))) | 55.3 | -18.3 |
| GCGGAGCGAAAGCTTTGC ((..(((....)))..)) | 45.5 | -14.3 |
| GCGTAGTAACGC ((((....)))) | 53 | -22 |
| CGGCCGGAAACGGTACCG ((((((....)))..))) | 43.1 | -18.4 |
| GATCTCCGGCGAGATC ((((((....)))))) | 50.7 | -27.1 |
| GGGTACGAAAGTAGGCCC ((((((....)))..))) | 38.6 | -20.1 |
| GCGGCGACCCGC ((((....)))) | 57.3 | -15.4 |
| GCGTCATGACGC ((((....)))) | 61.9 | -30.9 |
| GCACTCGGAAACGAGCAC (..((((....))))..) | 29.3 | -11.7 |
| GAGCGCGGAAACGCGTTC ((.((((....)))).)) | 57.4 | -16.9 |

| Sequence | Tm [1] [°C] | folding enthalpy [2] [kcal/mol] |
| --- | --- | --- |
| TCTCCGAAAGGAGA (((((....))))) | 59.5 | -17.6 |
| GATCGAGCCGTCGATC ((((((....)))))) | 54.4 | -34.8 |
| GACTACCGAAAGGTCGTC (((.(((....))).))) | 48.6 | -39.4 |
| GTGCGTTCGAAAGAACAC (((..(((....)))))) | 54.1 | -11.7 |
| CGATCGGAAACGATCTCG ((((((....)))..))) | 36.9 | -12.1 |
| GTCAGTCGAAAGACGAC (((.(((....)))))) | 53.1 | -32 |
| GTAAGCCCGAAAGGGTAC (((..(((....)))))) | 28.1 | -10.6 |
| GATCATTTTAATGATC ((((((....)))))) | 53.6 | -53.2 |
| GTGGATGAAAATCCAC ((((((....)))))) | 59.9 | -33.9 |
| GTTTACGGAAACGTAAAC (((((((....))))))) | 57.5 | -41.1 |
| GAGCTGCGAAAGCACTC (((.(((....)))))) | 46.2 | -20.4 |
| GATCCAACCATGGATC ((((((....)))))) | 50 | -35.5 |
| GATCAACAGTTTGATC ((((((....)))))) | 41.3 | -31.2 |
| GGCCTCGGAAACGAGGTC (.(((((....))))).) | 64.7 | -28.2 |
| GATCAGCATGCTGATC ((((((....)))))) | 60.8 | -47.5 |
| GGGTCAGGAAACTGGCTC (.(.(((....))).).) | 39.8 | -24.5 |
| GACGTTGAAAAACGTC ((((((....)))))) | 60.1 | -33.9 |
| GATCATTGGGATGATC ((((((....)))))) | 49.5 | -38.8 |
| GATCCACGGTGGATC ((((((...)))))) | 50.6 | -43.6 |
| GGACGCCGAAAGGCTCC (((.(((....)))))) | 54.3 | -19.7 |
| GTCAGGGGAAACCCTAAC ((.((((....)))).)) | 29.6 | -14.5 |
| GTGCTGCGAAAGCACCAC (((.(((....))).))) | 52.6 | -15 |
| GATCTGGAGTCAGATC ((((((....)))))) | 48.1 | -48.3 |
| GTATGAGGAAACTTATAC ((((.((....)).)))) | 31.2 | -25.7 |

| Sequence | Tm [1] [°C] | folding enthalpy [2] [kcal/mol] |
| --- | --- | --- |
| GCATAGCGAAAGCGGTGC (((..((....))..))) | 63.6 | -32.6 |
| GCACGAGGAAACCCGTAC (.(((.(....).))).) | 21.9 | -6.61 |
| GCGATGTTTCGC ((((....)))) | 51.4 | -22.9 |
| GCGTCCGCACGC ((((....)))) | 52.8 | -17.2 |
| GTCTACGAAAGTAGGAC ((((((....))).))) | 44 | -16.5 |
| GATCGACGTTCGATC ((((((...)))))) | 50 | -40.8 |
| GTGCAGCGAAAGCTCCAC (((.(((....))).))) | 44.7 | -21.8 |
| GACCAACGAAAGTTAGTC (((.(((....))).))) | 38.8 | -26 |
| GTACCTCGAAAGAGATAC (((.(((....))).))) | 38.7 | -28.3 |
| GCGTCGTGACGC ((((....)))) | 68.4 | -22.7 |
| CGACCCGGAAACGGTCG (((.(((....)))))) | 52.5 | -30.1 |
| GCATGCCGAAAGGCTTGC (((.(((....))).))) | 66.2 | -26.9 |
| CGCCACCGGAAACGGGCG (((..(((....)))))) | 49.3 | -26.2 |
| CGCAACGGAAACGTAGCG (((.(((....))).))) | 53.4 | -38 |
| GCGCACGAAAGTGGACGC ((((((....)))..))) | 55.4 | -32.7 |
| GAGCCTGGAAACAGGTTC ((.((((....)))).)) | 49.5 | -27.2 |
| CGGGCGGAAACGCTACCG ((((((....)))..))) | 45.8 | -24.3 |
| GCCCAGCGAAAGCTGGC (((.(((....)))))) | 61 | -9.03 |
| GGTTGGGGAAACCCAATC (.(((((....))))).) | 48.7 | -26.2 |
| GTGTAAGAAATTACAC ((((((....)))))) | 46.1 | -29.2 |
| GGGCGAGCGAAAGCTCCC (((..(((....)))))) | 50.5 | -13.1 |

— the array DNA melting data of Ke et al. (doi:10.1101/2024.01.08.574731)
